The results in this text go back to ChEMBL document CHEMBL4513216, “Probing the Open Global Health Chemical Diversity Library for Multistage-Active Starting Points for Next-Generation Antimalarials” (ACS Infect Dis, 2020).

The data set in a line: Toxicity liver stage against HepG2, at 10uM. It counts as cell-based. On the set-up: test concentration 10 uM, cell line HepG2-A16-CD81EGFP. To be noted: human, HepG2-A16-CD81EGFP cells; read-out: INHIBITION
The method in brief:
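Uninfected HepG2-A16-CD81EGFP cells, 3 × 10^3 per well, 1536-well, plated on prespotted compound at 10 μM final, parasite-free screening media added to match infected plates; puromycin 10 μM positive, DMSO 0.5% negative; run in parallel with 48 h PbLuc assay at 37 °C, 5% CO2; viability by CellTiter-Glo luminescence, normalized to controls.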
For `c1ccc2c(Cc3nnc([C@H]4CCN(C5CCCCC5)C4)o3)c[nH]c2c1`, the cytotoxicity at 10 µM is -0.00726%.

On to `CCOC(=O)CNC(=O)Cn1c(-c2ccoc2)nc(C)c1C`, for which the cytotoxicity at 10 µM is -2.8%.

For `CNC(=O)CN(C(=O)c1ccccc1)[C@H]1C[C@H]2CCOC[C@H]2C1`, the cytotoxicity at 10 µM was -4.36%.

For `O=C(NCC1CC1)C1CCC2(CCN(C(=O)c3cnccn3)CC2)O1` (configuration not stated), the cytotoxicity at 10 µM is -9.28%.

As to `CCC(=O)N1CC[C@H](O)[C@@H]1Cc1ccccc1`, the cytotoxicity at 10 µM was 0.081%.

Take `COC[C@H]1CC[C@H]2[C@H](CCN2C(=O)c2ccncc2F)O1`: the cytotoxicity at 10 µM is -4.61%.

Take `COc1nn(C)c2c1CCCN(C(=O)c1cccn1C)C2`: the cytotoxicity at 10 µM is 1.53%.

As for `Cc1cc(=O)[nH]c(=O)n1COCCOCc1ccccc1`, the cytotoxicity at 10 µM turned out to be 3.36%.

As to `O=C1CC[C@H]2[C@H](CCN2C(=O)C2CCCO2)N1Cc1ccncc1` (some centres not stated), the cytotoxicity at 10 µM worked out at 0.898%.

Regarding `Cc1nn(C)cc1CN(C)C(=O)c1ccccn1`, the cytotoxicity at 10 µM amounted to 4.12%.

With `O=C(O)CSc1nccc(-c2ccc3c(c2)OCO3)n1`, the cytotoxicity at 10 µM was -3.61%.

In the case of `Cc1cc(C(F)F)nn1CC(=O)NCc1nccn1C`, the cytotoxicity at 10 µM is -2.17%.

Consider `O=C(O)C1CN(c2cncc(Cc3ccccc3)n2)C1`, for which the cytotoxicity at 10 µM worked out at 0.885%.

As for `CC(=O)Nc1nc(C2CCCN(C(=O)CN(C)C)C2)cs1` (configuration not stated), the cytotoxicity at 10 µM is -43.4%.

Turning to `Cc1cnc(-c2nc(NC3CC3)ncc2-c2cc(C)no2)cn1`, the cytotoxicity at 10 µM is -21.3%.

On to `NC(=O)CN1CCCC(Cc2ccc(N)nn2)C1` (configuration not stated), for which the cytotoxicity at 10 µM was -31.1%.

For `C[C@@H]1C[C@H](C(F)(F)F)n2nc(C3CCN(C(=O)C(C)(C)C)CC3)cc2N1`, the cytotoxicity at 10 µM was -32.8%.

For the compound `CN1CCCC(Cc2cncc(C(=O)NC3CC3)c2)C1` (configuration not stated), the cytotoxicity at 10 µM is -25.6%.

As to `COCCN1CCCC1c1nccnc1Nc1ncc(C)s1` (configuration not stated), the cytotoxicity at 10 µM was -7.99%.

Take `CSc1cc2c(cc1NC(=O)NCc1ccncc1)OCCO2`: the cytotoxicity at 10 µM turned out to be 7.55%.

As for `CCC(CO)Nc1nc(C(F)F)nc2ccccc12` (configuration not stated), the cytotoxicity at 10 µM came out at 1.26%.

Take `CCOC(C)c1nccn1Cc1noc(CC)n1` (configuration not stated): the cytotoxicity at 10 µM was -9.06%.

As to `O=C1CC(C(=O)NCc2ccccc2Oc2ccccc2F)CCN1` (configuration not stated), the cytotoxicity at 10 µM is -2.81%.

Turning to `Cc1csc(N(C)C(=O)C2CC(=O)N(CCc3ccccc3)C2)n1` (configuration not stated), the cytotoxicity at 10 µM is -99.4%.

In the case of `Cc1ccc(CCC(=O)N2CCn3c(nnc3C(C)C)C2)cc1Cl`, the cytotoxicity at 10 µM was -5.45%.

As to `CC(C)c1n[nH]c(C2CN(C(=O)COc3ccc(F)cc3)CCO2)n1` (configuration not stated), the cytotoxicity at 10 µM was -5.7%.

On to `CCc1nnc2n1CCN(C(=O)c1ccc3c(c1)[nH]c(=O)n3C)C2`, for which the cytotoxicity at 10 µM is -3.22%.

Regarding `Cc1cn(-c2ccccc2)nc1NS(=O)(=O)c1cc(C(=O)O)sc1C`, the cytotoxicity at 10 µM is -4.87%.

Turning to `Cc1nc(C)n(CC2CCCN2CC(=O)NCCC#N)n1` (configuration not stated), the cytotoxicity at 10 µM was -2.78%.

For `Cc1nn(-c2ccccc2)nc1C(=O)NCC(c1ccco1)N(C)C` (configuration not stated), the cytotoxicity at 10 µM was 6.51%.

On to `Cc1nc(C(=O)N(C)C2CC(=O)N(Cc3ccccc3)C2=O)cs1` (configuration not stated), for which the cytotoxicity at 10 µM was found to be 0.423%.

As to `Cc1nc(C2CCCN2C(=O)c2ccc(=O)n(C)n2)no1` (configuration not stated), the cytotoxicity at 10 µM was -2.64%.

With `Cc1cc(C(=O)O)c2c(Br)cccc2n1`, the cytotoxicity at 10 µM is -0.575%.

Turning to `CCCNC(=O)Nc1cc2c(cc1SC)OCCO2`, the cytotoxicity at 10 µM is -19%.

For `Nc1cc(CCCNC(=O)NC2CC2)nn1-c1ccccc1`, the cytotoxicity at 10 µM is 1.54%.

Regarding `Cc1cnn(CC2CCCN2Cc2coc(-c3cccs3)n2)c1` (configuration not stated), the cytotoxicity at 10 µM is -3.01%.

Regarding `COc1ccc(OC)c(CNCCc2cc(F)cc3c2OCOC3)c1`, the cytotoxicity at 10 µM was -8.08%.

As to `Cc1nc(C)n(CC2CN(Cc3cccc(C(N)=O)c3)CCO2)n1` (configuration not stated), the cytotoxicity at 10 µM amounted to 6.2%.

As for `Cc1ccc(N2CCc3ncnc(N(C)C)c3CC2)nn1`, the cytotoxicity at 10 µM is -102%.

Consider `CC1c2ncc(COCC3CC3)n2CCN1C(=O)c1ccn(C)n1` (configuration not stated), for which the cytotoxicity at 10 µM is 0.993%.

In the case of `Cn1cc(-c2nnn3c2COC(CNC(=O)c2cccs2)C3)cn1` (configuration not stated), the cytotoxicity at 10 µM came to 3.31%.

On to `Fc1cccc(C2(CNC3CCOC4(CCOCC4)C3)CCOCC2)c1` (configuration not stated), for which the cytotoxicity at 10 µM amounted to 0.616%.

Take `Cc1cc(C)c2c(NCCC34CCCN3CCC4)ncnc2n1`: the cytotoxicity at 10 µM is -2.43%.

Consider `CCn1c(C)nnc1SCCNc1cc(COC)ncn1`, for which the cytotoxicity at 10 µM came out at 6.35%.

For `CCS(=O)(=O)N1CCOC(CCCc2ccccc2)C1` (configuration not stated), the cytotoxicity at 10 µM was -9.31%.

Consider `Cc1ccc(C)c2c(O)cc(CN[C@H]3CCCCNC3=O)nc12`, for which the cytotoxicity at 10 µM was found to be 5.63%.

`Cc1ccccc1CC1(C(=O)O)CCCN(c2ncccn2)C1` (configuration not stated): the cytotoxicity at 10 µM amounted to 1.25%.

Consider `COCCn1ccnc1-c1cc(CN2CCCCC2)cs1`, for which the cytotoxicity at 10 µM is -151%.

Take `CSCc1noc(CNC(=O)C2CCN(C(C)C)CC2)n1`: the cytotoxicity at 10 µM was -2.86%.

For `O=C(c1ccc(C2CCCN2)s1)N1CCN2CCC1CC2` (configuration not stated), the cytotoxicity at 10 µM is -8.52%.

Consider `Cc1cnc(C)c(N2CCC(c3nccn3Cc3cscn3)CC2)n1`, for which the cytotoxicity at 10 µM came to 1.89%.

As to `CCN(C)[C@H]1CN(C(=O)c2cccc(N3CCS(=O)(=O)CC3)c2)C[C@@H]1O`, the cytotoxicity at 10 µM is -5.62%.

For the compound `O=C(CCN1CCCO1)N1CC[C@@H](c2ccc3ccccc3c2)[C@H](O)C1`, the cytotoxicity at 10 µM was -1.04%.

As for `O=C(CCc1cc2n(n1)CCCNC2)NCCS(=O)(=O)N1CCCC1`, the cytotoxicity at 10 µM came out at 0.698%.

For the compound `Cc1nc(CN(Cc2cccnc2)Cc2ccsc2)c[nH]1`, the cytotoxicity at 10 µM came to 0.935%.

As for `COC(C)(C)CC(C)NCc1cn2ccccc2n1` (configuration not stated), the cytotoxicity at 10 µM was -3.48%.

`OC1CCN(c2ccnc(NCCN3CCc4ccccc4C3)n2)C1` (configuration not stated): the cytotoxicity at 10 µM was -11.8%.

As to `CCOCCn1c(=O)[nH]c2cc(C(=O)N(C)Cc3ccno3)ccc21`, the cytotoxicity at 10 µM is -1.79%.

In the case of `O=S(=O)(Nc1ccc2c(c1)OCCO2)N1CCCCC1`, the cytotoxicity at 10 µM came to 3.96%.

Regarding `CCc1cc(N2CCCNCC2)n2nc(C)c(C)c2n1`, the cytotoxicity at 10 µM was determined as 4.46%.

On to `COc1ccccc1OC1(C(=O)O)CCN(c2nccnc2C)CC1`, for which the cytotoxicity at 10 µM is -10.4%.

Take `CN1CCC(CCNC(=O)c2ccc(N(C)S(C)(=O)=O)cc2Cl)CC1`: the cytotoxicity at 10 µM is -10.1%.

`Cc1cc(C)n(CC2CN(CC(=O)N3CCC3)CCO2)n1` (configuration not stated): the cytotoxicity at 10 µM is -10.7%.

Turning to `Cc1cnn(CCNCC(=O)NC(C)c2ccc3c(c2)OCCO3)c1` (configuration not stated), the cytotoxicity at 10 µM was -1.58%.

In the case of `COc1cc(C)nc(N2CCN(C(=O)c3cccc(C#N)c3)CC2)n1`, the cytotoxicity at 10 µM is -3.54%.

Consider `NC(=O)C1CCN(C(=O)NCc2ccc(-c3ccn[nH]3)cc2)CC1`, for which the cytotoxicity at 10 µM is -1.73%.

With `CS(=O)(=O)NC(=O)c1nnn(-c2ccccc2)c1C1CC1`, the cytotoxicity at 10 µM is -7.09%.

For the compound `Cc1noc(C2CCCN(C(=O)CCCNc3ncccn3)C2)n1` (configuration not stated), the cytotoxicity at 10 µM was -3.92%.

Turning to `CC(=O)N1CCN(C(=O)CCn2c(C)nc3ccccc3c2=O)CC1`, the cytotoxicity at 10 µM is -4.81%.

Regarding `CCC(=O)Nc1ccc2c(ccn2CC(=O)N(CC)CC)c1`, the cytotoxicity at 10 µM is -12.2%.

Take `Cc1nn(C)c(Cl)c1C1CCCN1Cc1ccccn1` (configuration not stated): the cytotoxicity at 10 µM is -0.459%.

`COc1ccc(C(=O)N2CCCC(n3cncn3)C2)nn1` (configuration not stated): the cytotoxicity at 10 µM came out at 5.58%.

Turning to `Cc1c(F)cc(C(=O)O)cc1S(=O)(=O)Nc1ccc(F)c(C#N)c1`, the cytotoxicity at 10 µM was -6.02%.

As for `CCN(Cc1ccc(OC)c(F)c1)C(=O)c1ccc(C)[nH]c1=O`, the cytotoxicity at 10 µM was -8.08%.

Turning to `Cc1ccc(OCCNC(=O)C(C)n2cncn2)cc1` (configuration not stated), the cytotoxicity at 10 µM was -3.53%.

As to `COc1ccc(COCC(O)CNC(=O)c2cccnc2)cc1` (configuration not stated), the cytotoxicity at 10 µM came to 7.94%.

Consider `Cc1cccc(C(=O)NCc2ccc(N3CCCCC3)nc2)n1`, for which the cytotoxicity at 10 µM is 4.26%.

Turning to `O=C(COCC1CC1)N1CCCC(n2cccn2)C1` (configuration not stated), the cytotoxicity at 10 µM was 4.6%.

Turning to `O=C(CCOc1cccc(F)c1)N1CCCC(n2cncn2)C1` (configuration not stated), the cytotoxicity at 10 µM was -0.192%.

`Cn1cnnc1C1CCCN(C(=O)c2ccccc2Cl)C1` (configuration not stated): the cytotoxicity at 10 µM was found to be 3.59%.

For the compound `CCOc1ncccc1C(=O)N(C)Cc1ncc(C)c(OC)c1C`, the cytotoxicity at 10 µM amounted to 3.06%.

In the case of `Cc1n[nH]c(C)c1NC(=O)CN1CCOC(Cn2cccn2)C1` (configuration not stated), the cytotoxicity at 10 µM was -2.82%.

For the compound `O=C1CC[C@@H]2[C@@H](CCN2Cc2ccncc2)N1c1ccccc1`, the cytotoxicity at 10 µM was -1.88%.

`O=C([C@H]1CN(CCc2ccccc2)C[C@H]2OCC[C@@H]12)N1CCCO1`: the cytotoxicity at 10 µM is -9.49%.

As to `Cn1ncc2c1CN(Cc1ccc(F)cc1)CC2COCC1CC1` (configuration not stated), the cytotoxicity at 10 µM was found to be 9.55%.

As to `CS(=O)(=O)NCc1cnc2n1CCN(Cc1cccs1)CC2`, the cytotoxicity at 10 µM was 3.04%.

For the compound `O=C(c1ccno1)N1CCO[C@@H]2CC(COCc3ccccn3)C[C@H]21` (some centres not stated), the cytotoxicity at 10 µM was -103%.

Regarding `Cc1ccc(S(=O)(=O)NCC(C)(C)N)c(F)c1`, the cytotoxicity at 10 µM was found to be 7.42%.

As to `CNC(=O)CN1CCC2(CCCN(CC3CCOC3)C2)CC1` (configuration not stated), the cytotoxicity at 10 µM is -107%.

`Cc1ccc(CS(=O)(=O)N2Cc3c(CN(C)C)nn(C)c3C2)cc1`: the cytotoxicity at 10 µM is -98.2%.

In the case of `CC1=N[C@@]2(CC[C@@H]3CN(Cc4ccc(C)cc4)C[C@@H]32)C(=O)N1CC1CC1`, the cytotoxicity at 10 µM amounted to 1.7%.

On to `Cc1ccc(CN2CCc3c(C(=O)N(C)C)nn(C)c3C2)s1`, for which the cytotoxicity at 10 µM is -12.4%.

`CN(C)[C@@H]1CN(C(=O)CCc2ccccc2)[C@@H]2CCCO[C@H]12`: the cytotoxicity at 10 µM was -3.02%.

For `CC(C)N1CCC(c2nc3ccc(-c4ccnn4C)cn3n2)CC1`, the cytotoxicity at 10 µM was 14.9%.

Regarding `CC(C)NC(=O)C1c2c(ncn2C(C)C)CCN1Cc1ccccc1` (configuration not stated), the cytotoxicity at 10 µM worked out at 0.167%.

In the case of `COCC1N(C(=O)Nc2ccccc2)C2CCC1(O)CC2` (configuration not stated), the cytotoxicity at 10 µM came out at 3.15%.

In the case of `CN1[C@@H]2CC[C@H]1CN(C(=O)c1sccc1S(N)(=O)=O)CC2`, the cytotoxicity at 10 µM is 1.95%.
